Active and inactive are the calls of the source. The calls are words filed in the database; no cut-off is given here.
Key:
Cytochrome P450 26A1 [1] = molecular target: T1, Cytochrome P450 26A1 (Homo sapiens, UniProt O43174)
T1 sequence (O43174 whole entry): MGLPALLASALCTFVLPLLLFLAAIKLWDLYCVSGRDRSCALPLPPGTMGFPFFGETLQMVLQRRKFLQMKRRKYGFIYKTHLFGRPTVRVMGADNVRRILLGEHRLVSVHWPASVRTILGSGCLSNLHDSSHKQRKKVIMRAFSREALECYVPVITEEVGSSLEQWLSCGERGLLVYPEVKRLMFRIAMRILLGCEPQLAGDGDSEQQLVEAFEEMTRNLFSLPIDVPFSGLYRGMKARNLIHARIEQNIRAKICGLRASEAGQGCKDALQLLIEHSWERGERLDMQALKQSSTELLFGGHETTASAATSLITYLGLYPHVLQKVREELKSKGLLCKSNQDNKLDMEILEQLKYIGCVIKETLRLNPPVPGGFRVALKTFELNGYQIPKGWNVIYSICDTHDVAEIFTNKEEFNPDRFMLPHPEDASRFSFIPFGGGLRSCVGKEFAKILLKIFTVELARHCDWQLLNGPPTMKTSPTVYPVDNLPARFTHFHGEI

Cytochrome P450 26B1 [2] = molecular target: T2, Cytochrome P450 26B1 (Homo sapiens, UniProt Q9NR63)
T2 sequence (Q9NR63 whole entry): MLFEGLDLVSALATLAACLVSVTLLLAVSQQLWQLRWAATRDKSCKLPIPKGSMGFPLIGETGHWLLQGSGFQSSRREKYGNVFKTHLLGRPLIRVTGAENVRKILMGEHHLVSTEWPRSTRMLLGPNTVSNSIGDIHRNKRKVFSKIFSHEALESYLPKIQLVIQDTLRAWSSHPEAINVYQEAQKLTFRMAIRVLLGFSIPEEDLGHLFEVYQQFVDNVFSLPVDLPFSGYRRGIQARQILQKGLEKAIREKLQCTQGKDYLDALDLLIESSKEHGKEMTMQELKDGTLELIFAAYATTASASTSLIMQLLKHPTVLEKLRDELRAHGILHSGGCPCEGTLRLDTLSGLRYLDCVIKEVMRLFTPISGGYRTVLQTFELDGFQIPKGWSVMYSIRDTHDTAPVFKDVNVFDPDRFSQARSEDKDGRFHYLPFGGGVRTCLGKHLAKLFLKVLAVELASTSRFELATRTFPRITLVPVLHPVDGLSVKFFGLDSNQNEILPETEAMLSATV

CYP3A4 = CYP3A4 (Homo sapiens, UniProt P08684); assay: Inhibition of CYP3A4 in human liver microsomes upto 100 uM using midazolam as substrate by LC-MS/MS analysis in presence of NADPH; type: ADME; details: probe midazolam, read-out: Imax
CYP3A4, sequence (P08684 whole entry): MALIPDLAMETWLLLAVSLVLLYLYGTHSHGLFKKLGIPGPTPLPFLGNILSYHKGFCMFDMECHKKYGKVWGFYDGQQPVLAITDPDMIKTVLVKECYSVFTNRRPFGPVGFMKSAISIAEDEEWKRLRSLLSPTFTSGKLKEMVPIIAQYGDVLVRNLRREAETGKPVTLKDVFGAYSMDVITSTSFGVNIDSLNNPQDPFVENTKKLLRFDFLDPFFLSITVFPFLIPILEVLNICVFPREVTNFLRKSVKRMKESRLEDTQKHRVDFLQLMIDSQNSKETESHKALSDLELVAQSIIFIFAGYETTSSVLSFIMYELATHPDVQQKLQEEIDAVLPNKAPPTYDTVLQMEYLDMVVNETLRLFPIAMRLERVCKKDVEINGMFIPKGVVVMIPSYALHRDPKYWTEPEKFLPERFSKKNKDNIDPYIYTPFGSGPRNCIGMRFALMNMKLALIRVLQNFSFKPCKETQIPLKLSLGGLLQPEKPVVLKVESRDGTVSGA
Procedure, shortened: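 Human liver microsomes incubated with midazolam as the CYP3A4-selective substrate plus inhibitor in 100 mM potassium phosphate buffer. Reaction started with NADPH and quenched with ice-cold acetonitrile. Product formation measured by LC-MS/MS.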

[3] = molecular target: T3, Retinoic acid receptor alpha (Homo sapiens) (UniProt P10276); assay: Activation of human RARalpha at 1 uM by luciferase reporter gene assay
T3 sequence (whole entry): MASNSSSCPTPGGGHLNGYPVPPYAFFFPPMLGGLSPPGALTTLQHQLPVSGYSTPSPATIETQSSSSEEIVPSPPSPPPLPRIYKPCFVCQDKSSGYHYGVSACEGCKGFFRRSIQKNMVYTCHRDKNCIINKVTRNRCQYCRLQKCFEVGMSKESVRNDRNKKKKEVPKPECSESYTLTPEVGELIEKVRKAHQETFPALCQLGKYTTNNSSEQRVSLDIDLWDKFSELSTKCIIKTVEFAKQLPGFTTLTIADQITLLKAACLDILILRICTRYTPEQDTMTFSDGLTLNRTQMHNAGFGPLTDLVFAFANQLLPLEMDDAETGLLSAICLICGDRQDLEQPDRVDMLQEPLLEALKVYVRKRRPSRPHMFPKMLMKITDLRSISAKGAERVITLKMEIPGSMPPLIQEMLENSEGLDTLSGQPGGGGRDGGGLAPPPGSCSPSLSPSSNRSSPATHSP

[4] = molecular target: T4, Retinoic acid receptor (Homo sapiens) (UniProt P13631+P10826+P10276); assay: Activation of RAR in human HepG2 cells assessed as upregulation of RARbeta mRNA expression at 1 uM after 24 hrs by RT-PCR method; type: cell-based
T4 sequence (P10826 whole entry, looked up, one chain of several): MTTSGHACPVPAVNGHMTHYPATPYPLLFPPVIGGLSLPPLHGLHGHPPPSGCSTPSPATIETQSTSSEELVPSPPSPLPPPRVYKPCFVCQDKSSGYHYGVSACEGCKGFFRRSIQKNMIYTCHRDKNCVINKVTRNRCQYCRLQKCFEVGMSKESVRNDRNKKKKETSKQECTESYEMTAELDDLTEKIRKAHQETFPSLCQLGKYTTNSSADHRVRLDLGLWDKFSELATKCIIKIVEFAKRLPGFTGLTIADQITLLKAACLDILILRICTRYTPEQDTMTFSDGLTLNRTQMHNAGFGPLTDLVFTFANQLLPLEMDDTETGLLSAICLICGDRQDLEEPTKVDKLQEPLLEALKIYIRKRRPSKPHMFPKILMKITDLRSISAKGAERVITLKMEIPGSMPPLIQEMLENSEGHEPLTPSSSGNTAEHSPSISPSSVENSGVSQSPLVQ
T4 sequence (P13631 whole entry, looked up, one chain of several): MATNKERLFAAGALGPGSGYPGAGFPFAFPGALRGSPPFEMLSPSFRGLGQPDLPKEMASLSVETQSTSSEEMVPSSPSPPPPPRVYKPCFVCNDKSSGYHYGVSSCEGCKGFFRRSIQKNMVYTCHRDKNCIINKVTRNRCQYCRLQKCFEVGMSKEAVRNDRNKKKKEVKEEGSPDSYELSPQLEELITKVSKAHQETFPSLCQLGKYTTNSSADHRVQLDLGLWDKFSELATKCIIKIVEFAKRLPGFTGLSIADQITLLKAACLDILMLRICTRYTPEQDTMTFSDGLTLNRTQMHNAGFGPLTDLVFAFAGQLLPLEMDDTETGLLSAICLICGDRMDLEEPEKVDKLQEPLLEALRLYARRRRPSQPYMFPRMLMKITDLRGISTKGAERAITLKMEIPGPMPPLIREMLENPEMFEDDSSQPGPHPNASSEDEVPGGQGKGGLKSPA
Procedure, shortened: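 HepG2 cells in DMEM with 10% FBS, 37 °C, 5% CO2, plated 24 h before dosing. Treated 24 h in 2 mL medium at 1 μM in 0.1% DMSO, alongside a 0.1% DMSO vehicle; triplicates. RNA isolated with TRI reagent and cDNA made from 1 μg. TaqMan RT-PCR multiplexed with GAPDH as housekeeping gene; fold change by the C_T method.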

[5] = molecular target: T4, Retinoic acid receptor (Homo sapiens); assay: Activation of RAR in human HepG2 cells assessed as upregulation of CYP26A1 mRNA expression at 1 uM after 24 hrs by RT-PCR method; type: cell-based
Procedure, shortened: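 HepG2 cells kept in DMEM with 10% FBS at 37 °C under 5% CO2. Plated and left to adhere 24 h, then exposed 24 h to 1 μM compound in 0.1% DMSO, with 0.1% DMSO as vehicle control. Triplicate wells. TRI reagent mRNA extraction, cDNA from 1 μg mRNA. CYP26A1 measured by TaqMan RT-PCR multiplexed with GAPDH as housekeeping gene. Fold-difference calculated by the CT method.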

Cytochrome P450 26A1 [6] = molecular target: T1, Cytochrome P450 26A1; assay: Inhibition of CYP26A1-mediated atRA metabolism in human HepG2 cells assessed as atRA level in cell media at 1 uM after 24 hrs by LC/MS-MS analysis (reference value: 0.49 +/- 0.33 nM); type: cell-based; details: hepg2, 24 h
[7] = Activation of human RARbeta at 1 uM by luciferase reporter gene assay
Cytochrome P450 3A4 = Cytochrome P450 3A4 (Homo sapiens, UniProt P08684)
Cytochrome P450 3A4, sequence (P08684 whole entry): as the sequence (P08684 whole entry) above

CYP2D6 = CYP2D6 (Homo sapiens, UniProt P10635); assay: in vitro; details: human liver microsomes, probe dextromethorphan
CYP2D6, sequence (P10635 whole entry): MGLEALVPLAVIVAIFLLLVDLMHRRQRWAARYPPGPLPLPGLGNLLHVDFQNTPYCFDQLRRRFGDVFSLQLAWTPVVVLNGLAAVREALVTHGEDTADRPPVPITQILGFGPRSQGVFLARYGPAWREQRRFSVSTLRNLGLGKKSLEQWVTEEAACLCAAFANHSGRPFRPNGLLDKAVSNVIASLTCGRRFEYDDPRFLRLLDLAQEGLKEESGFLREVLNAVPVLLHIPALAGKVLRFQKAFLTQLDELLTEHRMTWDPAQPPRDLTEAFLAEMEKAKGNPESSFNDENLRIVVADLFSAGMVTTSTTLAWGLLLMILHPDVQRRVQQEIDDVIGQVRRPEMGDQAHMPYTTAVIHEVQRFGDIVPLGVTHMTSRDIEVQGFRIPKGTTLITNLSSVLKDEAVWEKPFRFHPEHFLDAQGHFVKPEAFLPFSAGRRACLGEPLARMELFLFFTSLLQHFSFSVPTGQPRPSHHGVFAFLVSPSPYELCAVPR

Homo sapiens = species on record: Homo sapiens; assay: Selectivity ratio of IC50 for microsomal fraction of human CYP26B1 to IC50 for microsomal fraction of human CYP26A1
Cytochrome P450 26B1 [8] = molecular target: T2, Cytochrome P450 26B1; assay: Inhibition of microsomal fraction of human CYP26B1 expressed in Sf9 cells using 9-cis-RA as substrate at 20 uM preincubated for 5 mins followed by NADPH addition measured after 5 mins by HPLC analysis in presence of rat P450 reductase
Procedure, shortened: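 Sf9 microsomes expressing CYP26B1, 5 pmol, preincubated 10 min at room temperature with 10 pmol E. coli-expressed rat P450 reductase. […] Preincubated 5 min at 37 °C, started with 1 mM NADPH (final), run 5 min. 9-cis-4-OH-RA measured by HPLC; activity expressed relative to solvent control.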

Compound	IC50 (Cytochrome P450 26A1 [1]) [µM]	IC50 (Cytochrome P450 26B1 [2]) [µM]	further results
CC1(C)CCC(C)(C)c2cc(C3(c4ccc(C(=O)O)cc4)SCCS3)ccc21	1.3	–	–
CC1(C)CCC(C)(C)c2cc(C(=O)c3ccc(/C=C/C(=O)O)cc3)ccc21	4.7	> 5	–
CC1(C)CCC(C)(C)c2cc(C3(c4ccc(CCC(=O)O)cc4)OCCO3)ccc21	–	–	Emax (CYP3A4): 40%; Activity [3]: inactive; Activity [4]: inactive; Activity [5]: inactive; Activity (Cytochrome P450 26A1 [6]): 0.27 nM; Activity [7]: inactive
CC1(C)CCC(C)(C)c2cc(/C(COc3ccc(C(=O)O)cc3)=N/O)ccc21	3.5	1.4	–
CC1(C)CCC(C)(C)c2cc(C3(c4ccc5cc(C(=O)O)ccc5c4)SCCS3)ccc21	0.06	–	–
C=C(c1ccc(C(=O)O)cc1)c1cc2c(cc1C)C(C)(C)CCC2(C)C [BEXAROTENE]	13.5	5.9	–
CC1(C)CCC(C)(C)c2cc(C3(c4ccc(/C=C/C(=O)O)cc4)OCCO3)ccc21	–	–	Activity [3]: inactive; Activity [4]: inactive; Activity [5]: inactive; Activity (Cytochrome P450 26A1 [6]): 1.09 nM; IC50 (Cytochrome P450 3A4): 30 µM; inhibition at 10 µM (CYP2D6): 49%
CC1(C)CCC(C)(C)c2cc(C3(c4ccc5cc(C(=O)O)ccc5c4)OCCO3)ccc21	–	–	Ratio IC50 (Homo sapiens): 10
CC1(C)CCC(C)(C)c2cc(C3(c4ccc(C(=O)O)cc4)OCCO3)ccc21	–	–	inhibition at 20 µM (Cytochrome P450 26B1 [8]): 59%
CC1(C)CCC(C)(C)c2cc(C3(c4ccc(CCC(=O)O)cc4)SCCS3)ccc21	–	–	Activity [3]: inactive; Activity [4]: inactive; Activity [5]: inactive
CC1(C)CCC(C)(C)c2cc(C3(c4ccc(/C=C/C(=O)O)cc4)SCCS3)ccc21	> 10	–	–

Second part, led by results:

IC50 (Cytochrome P450 26A1 [1]) [µM]	IC50 (Cytochrome P450 26B1 [2]) [µM]	Compound	further results
> 25	> 25	CC1(C)CCC(C)(C)c2cc(C(=O)c3ccc(C(=O)O)cc3)ccc21	–
> 5	6.2	CC1(C)CCC(C)(C)c2cc(S(=O)(=O)c3ccc(CCC(=O)O)cc3)ccc21	–
> 5	> 5	CC1(C)CCC(C)(C)c2cc(S(=O)(=O)c3cccc(CC(=O)O)c3)ccc21	–
> 5	> 5	CC1(C)CCC(C)(C)c2cc(Sc3cccc(CC(=O)O)c3)ccc21	–
2.8	1.4	CC1(C)CCC(C)(C)c2cc(C(O)COc3ccc(C(=O)O)cc3)ccc21 (stereo unspecified)	–
10.6	> 5	CC1(C)CCC(C)(C)c2cc(Sc3ccc(CC(=O)O)cc3)ccc21	–
> 5	> 5	CC1(C)CCC(C)(C)c2cc(C(=O)c3ccc(CCC(=O)O)cc3)ccc21	–
> 5	> 5	CC1(C)CCC(C)(C)c2cc(S(=O)(=O)c3ccc(CC(=O)O)cc3)ccc21	–
1.66	1.7	CC1(C)CCC(C)(C)c2cc(Cc3ccc(CCC(=O)O)cc3)ccc21	–
4	0.93	CC1(C)CCC(C)(C)c2cc(C(=O)COc3ccc(C(=O)O)cc3)ccc21	–

— ChEMBL document CHEMBL3784928, “Development and Characterization of Novel and Selective Inhibitors of Cytochrome P450 CYP26A1, the Human Liver Retinoic Acid Hydroxylase” (J Med Chem, 2016)
